Not all results are given here.
Apaf1 activ: human Apaf-1 activation; actives 0.31% (n = 330,000); AID 489031; O14727; Apaf-1 apoptosome caspase-3 activation, DEVD-Rh110 fluorescence; hits give low values; activity change, negative = activation, % at 20 µM;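 active means activity change at or below -40% at 20 µM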
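Schedule: 30 min preincubation, 50 min reaction, room temperature / System: biochemical Apaf-1 apoptosome reconstitution / Medium: 20 mM HEPES pH 7.5 with CHAPS, BSA / Evaluation: Caspase-3 cleavage activity downstream of Apaf-1 activation / Detection: Caspase-3-released Rh110 fluorescence, 540 nm emission, 480 nm excitation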
Rh110 interf act: interferes with Rh110 fluorescence, flagging false Apaf-1 activators. 980 tested, under 10 active. Rh110 fluorescence interference, quenched caspase reaction, Ex480/Em540. shares compounds with Apaf1 activ. fluorescence interference (activity change), % at 20 µM, hits read low;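 active means mean activity change at or below -40% when tested at 20 µM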
Apaf-1 act conf: confirmation of human Apaf-1 activators. activity change, negative = activation, % at 20 µM. actives 5% (n = 980). reconstituted apoptosome caspase-3 activity, DEVD-Rh110 fluorescence; hits give low values. shares compounds with Apaf1 activ;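 active means mean activity change at or below -40%, meaning activation of 40% or more, at 20 µM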
Hits are given with their value; . = inactive; / = not tested or not shown.

SMILES	Apaf1 activ	Rh110 interf act	Apaf-1 act conf
Nc1c(C(=O)NCc2ccc3c(c2)OCO3)c2nc3ccccc3nc2n1CCCN1CCOCC1	.	/	/
O=C(C[C@H]1C[C@H](C(=O)N2CCCCC2)[C@@]2(CCc3ccccc3)c3[nH]c4cc(-c5ccco5)ccc4c3CCN2C1=O)NCCN1CCOCC1	.	/	/
Oc1cccc(C=Nc2cccc3ccccc23)c1O	.	/	/
Cc1ccc(C)n1-c1nnc(N2CCC(C(=O)NCCCN3CC(C)CC(C)C3)CC2)s1 (stereo unspecified)	-402.0	.	.
CCCCCNC(=O)c1cn(CC)c2cc(N3CCN(C)CC3)c(F)cc2c1=O	-72	.	.
CN1CCN(c2cc3c(c4c2[nH]c2ccccc24)C(=O)CC(C)(C)C3)CC1	.	/	/
Cc1ccc(S(=O)(=O)/N=C2\C(=O)c3ccccc3C([O-])=C2n2cc[n+](CCC(C)C)c2)cc1	.	/	/
CCN(CC)CCCNC1=C(Cl)C(=O)c2ccccc2C1=O	.	/	/
O=C(NC1(O)C(=O)c2ccccc2C1=O)c1c(Cl)cccc1Cl	.	/	/
CN(Cc1c(F)cccc1Cl)c1nnnn1-c1ccccc1	-63.5	.	.
CN(C1=C(NC(=O)c2ccccc2)C(=O)c2ccccc2C1=O)C1CCS(=O)(=O)C1 (stereo unspecified)	.	/	/
Fc1cccc(CCN2CCNC[C@H]2Cc2cccc3ccccc23)c1	.	/	/
CC[C@@H](C)[C@@H]1CN([C@@H](C)CN2CCC[C@H]2CN2C(N)=NC[C@H]2CC(C)C)C(=N)N1CCc1ccc(Cl)c(Cl)c1	.	/	/
CCCc1ccc2oc(C(=O)NCCc3nc(C(=O)OCC)cs3)c(C)c2c1	.	/	/
COc1ccccc1/C=C/C(=O)OCC(=O)NC1CCS(=O)(=O)C1 (stereo unspecified)	-78	.	.
O=C(Nc1ccc(Cl)c(Cl)c1)Nc1nc(-c2ccccc2)cs1	-366.0	.	.
CCOc1ccccc1N1CCN(C(=O)C2c3ccccc3Oc3ccccc32)CC1	.	/	/
CCCn1nnc(NC(=O)c2ccc(-c3cccc(Cl)c3)o2)n1	-43.9	.	.
CCCN1CCN(C(=S)Nc2ccccc2C(F)(F)F)CC1	-81	.	.
COc1ccc(Br)cc1CNc1ccc(O)cc1	.	/	/
O=C(Nc1nnc(S(=O)(=O)N2CCOCC2)s1)c1ccccc1Br	-95	.	.
Cc1ccc2ccc(C3C(=O)c4ccccc4C3=O)nc2c1	-169.6	.	.
C#CCOCCOCCOCCNc1nc(N2CCN(C(=O)[C@H](CCCN=C(N)N)n3cc(C(N)[C@@H](C)CC)nn3)CC2)nc(N2CCN(C(=O)[C@H](CCCCN)n3cc([C@@H](N)[C@H](C)CC)nn3)CC2)n1 (stereo partly specified)	.	/	/
O=C(OCC(=O)c1c[nH]c2ccccc12)c1cc(Br)ccc1O	-339	.	.
Cc1coc2c1C(=O)C(=O)c1c-2ccc2c1CCCC2(C)C	.	/	/
SMILES	Apaf1 activ	Rh110 interf act	Apaf-1 act conf
O=C(c1ccc2ncsc2c1)N1CCCC(C(F)(F)F)C1 (stereo unspecified)	.	/	/
C=C(C)C(=O)Nc1ccc(OC(F)(F)C(F)F)c(NC(=O)C(=C)C)c1	-85	.	.
COc1ccc(/C=N/Nc2cc(C)nc3ccc(OC)cc23)c(OC)c1	.	/	/
O=C(c1ccc([N+](=O)[O-])o1)N(Cc1nnc(-c2ccccc2Cl)o1)C1CC1	.	/	/
OCCN1CCN(CC/C=C2/c3ccccc3Sc3ccc(C(F)(F)F)cc32)CC1	.	/	/
COc1cc(-c2nc(C(=O)NC3CCN(Cc4ccccc4)CC3)cc3c2[nH]c2ccccc23)cc(OC)c1OC	.	/	/
O=C(NCc1ccc2c(c1)OCO2)c1cc(-c2ccccc2)c(N2CCOCC2)s1	-287.3	.	.
Cc1cccc(C(=O)N/C(=C\c2ccco2)C(=O)N2CCCC2)c1	-134	.	.
N#Cc1c(NC(=O)c2ccc(Br)o2)n(-c2ccccc2)c2nc3ccccc3nc12	.	/	/
O=C(c1cccs1)[C@@H]1[C@@H]2C(=O)N(Cc3ccc4c(c3)OCO4)C(=O)[C@@H]2C2c3ccccc3C=CN21 (stereo partly specified)	.	/	/
Cc1[nH]n(-c2ccccc2)c(=O)c1/C=N/NC(=O)c1cccc(F)c1	.	/	/
Cc1ccc2[nH]c3c(c2c1)CN(C(=O)CN1CCN(c2cccc(C)c2C)CC1)CC3	.	/	/
CNC(=O)c1[nH]cnc1C(=O)Nc1ccc(C)cc1	-205	.	.
CCCCNC(=O)C(C)N(CCN(C)C)C(=O)CCCN1C(=O)NC(c2ccc([N+](=O)[O-])cc2)C(C(=O)OCc2ccccc2)=C1C (stereo unspecified)	.	/	/
Clc1ccc(-c2nnc3sc(Cc4cccs4)nn23)cc1	.	/	/
CCN1/C(=C/C(C)=C/c2sc3ccccc3[n+]2CC)Sc2ccccc21	.	/	/
CCC(C)(C)c1ccc(OCCCC[n+]2ccccc2)c(C(C)(C)CC)c1	.	/	/
CSCCC(NC(=O)c1ccco1)C(=O)N1CCCC(C(F)(F)F)C1 (stereo unspecified)	-394	.	.

High-throughput results (PubChem)
